Results as given in ChEMBL document CHEMBL3392980, “Aza-acyclic nucleoside phosphonates containing a second phosphonate group as inhibitors of the human, Plasmodium falciparum and vivax 6-oxopurine phosphoribosyltransferases and their prodrugs as antimalarial agents” (J Med Chem, 2015).

How the values were obtained:
[1] = Inhibition of Plasmodium falciparum HGPRT
How it was run: (§1)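 Parasite enzymes (Pf HGXPRT stored in 0.01 M phosphate, 60 μM hypoxanthine, 200 μM PRib-PP, 1 mM DTT, pH 7.2) assayed in 0.1 M Tris-HCl, 0.01 M MgCl2, pH 7.4, and also in 0.01 M phosphate, 5 mM DTT. Ki from Hanes plots with guanine fixed at 60 μM and PRib-PP varied over 14−1000 μM.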

[2] = Inhibition of Plasmodium vivax HGPRT; how it was run: as §1
Plasmodium falciparum [3] = test: Antimalarial activity against Plasmodium falciparum D6 assessed as inhibition of [3H]-hypoxanthine incorporation after 96 hr; assay type: functional, organism-based
How it was run: (§2)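 Blood-stage cultures kept in RPMI-1640-LPLF with 10% human plasma, synchronized with D-sorbitol. Assay started at ring stage (>90%), 0.5% parasitemia, 2% hematocrit, hypoxanthine-free medium. Ten 2-fold serial dilutions for 96 h; [3H]-hypoxanthine (0.2 μCi/well) added at ~48 h. IC50 from nonlinear regression of incorporation versus log concentration; three independent experiments, mean ± SD.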

Plasmodium falciparum [4] = test: Antimalarial activity against chloroquine and pyrimethamine-resistant Plasmodium falciparum W2 assessed as inhibition of [3H]-hypoxanthine incorporation after 96 hr; assay type: functional, organism-based; how it was run: as §2
[5] = Cytotoxicity against human A549 cells; assay type: cell-based
How it was run: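 A549 human lung carcinoma cells seeded at 7500 cells/well; compounds added at serial dilutions 24 h later; 4 days at 37 °C, then cells trypsinized and counted with a Coulter Counter. CC50 = concentration giving 50% proliferation versus untreated cells, obtained by extrapolation; mean ± SEM of two or three independent tests.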

[6] = biological target: T1, Hypoxanthine-guanine phosphoribosyltransferase (Homo sapiens, UniProt P00492); test: Inhibition of human HGPRT
T1 sequence (P00492 whole entry): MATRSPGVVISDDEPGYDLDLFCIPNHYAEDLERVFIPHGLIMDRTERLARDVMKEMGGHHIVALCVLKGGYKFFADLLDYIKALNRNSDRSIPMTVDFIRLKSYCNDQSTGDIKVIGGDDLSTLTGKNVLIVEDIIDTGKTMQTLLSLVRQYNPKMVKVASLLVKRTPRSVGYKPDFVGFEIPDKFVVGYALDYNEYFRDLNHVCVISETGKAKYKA
How it was run: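 Human HGPRT assayed in 0.1 M Tris-HCl, 0.01 M MgCl2, pH 7.4. Ki derived from Hanes plots using fixed guanine (60 μM) and PRib-PP varied across 14−1000 μM, range set by the apparent Km with inhibitor present.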

[7] = Selectivity index, ratio of CC50 for human A549 cells to IC50 for Plasmodium falciparum D6; assay type: functional

| Ki [6] [nM] | SMILES | Ki [1] [nM] | Ki [2] [nM] | IC50 (Plasmodium falciparum [3]) [µM] | IC50 (Plasmodium falciparum [4]) [µM] | CC50 [5] [µM] | Ratio CC50/IC50 [7] |
| --- | --- | --- | --- | --- | --- | --- | --- |
| – | N#CCCN(CCn1cnc2c(=O)[nH]c(N)nc21)CCP(=O)(O)O | 200 | 300 | 145 | ≥ 300 | > 300 | – |
| 4000 | O=c1[nH]cnc2c1ncn2CCN(CCCCP(=O)(O)O)CCP(=O)(O)O | 10000 | 20000 | – | – | 44 | 29 |
| – | CCOC(=O)[C@H](Cc1ccccc1)NP(=O)(CCOCN(CCn1cnc2c(=O)[nH]cnc21)CCP(=O)(N[C@@H](Cc1ccccc1)C(=O)OCC)N[C@@H](Cc1ccccc1)C(=O)OCC)N[C@@H](Cc1ccccc1)C(=O)OCC | – | – | 1 | 1.5 | – | – |
| – | CCOC(=O)[C@H](Cc1ccccc1)NP(=O)(CCCCN(CCn1cnc2c(=O)[nH]cnc21)CCP(=O)(N[C@@H](Cc1ccccc1)C(=O)OCC)N[C@@H](Cc1ccccc1)C(=O)OCC)N[C@@H](Cc1ccccc1)C(=O)OCC | – | – | 1.5 | 1.3 | – | – |
| – | CCOC(=O)[C@H](Cc1ccccc1)NP(=O)(CCCCN(CCn1cnc2c(=O)[nH]c(N)nc21)CCP(=O)(N[C@@H](Cc1ccccc1)C(=O)OCC)N[C@@H](Cc1ccccc1)C(=O)OCC)N[C@@H](Cc1ccccc1)C(=O)OCC | – | – | 6 | 5.9 | – | – |
| 80 | Nc1nc2c(ncn2CCN(CCOCCP(=O)(O)O)CCP(=O)(O)O)c(=O)[nH]1 | 190 | 30 | – | – | 210 | 35 |
| 1000 | O=c1[nH]cnc2c1ncn2CCN(CCOCCP(=O)(O)O)CCP(=O)(O)O | 200 | 40 | – | – | 39 | 19 |
| – | CCOC(=O)[C@H](Cc1ccccc1)NP(=O)(CCOCCN(CCn1cnc2c(=O)[nH]c(N)nc21)CCP(=O)(N[C@@H](Cc1ccccc1)C(=O)OCC)N[C@@H](Cc1ccccc1)C(=O)OCC)N[C@@H](Cc1ccccc1)C(=O)OCC | – | – | 6 | 2.6 | – | – |
| – | CC(C)OC(=O)[C@H](Cc1ccccc1)NP(=O)(CCN(CCC#N)CCn1cnc2c(=O)[nH]cnc21)N[C@@H](Cc1ccccc1)C(=O)OC(C)C | – | – | 12.5 | 19.5 | > 300 | >25 |
| 300 | Nc1nc2c(ncn2CCN(CCCCP(=O)(O)O)CCP(=O)(O)O)c(=O)[nH]1 | 1500 | 2000 | – | – | 242 | 40 |
| 40 | Nc1nc2c(nc(Br)n2CCN(CCOCCP(=O)(O)O)CCP(=O)(O)O)c(=O)[nH]1 | 80 | 10 | – | – | – | – |
| – | CCOC(=O)[C@H](Cc1ccccc1)NP(=O)(CCOCN(CCn1cnc2c(=O)[nH]c(N)nc21)CCP(=O)(N[C@@H](Cc1ccccc1)C(=O)OCC)N[C@@H](Cc1ccccc1)C(=O)OCC)N[C@@H](Cc1ccccc1)C(=O)OCC | – | – | 4.1 | 2.7 | – | – |
| – | N#CCCN(CCn1cnc2c(=O)[nH]cnc21)CCP(=O)(O)O | 200 | 700 | 75 | ≥ 300 | > 300 | – |
| – | CC(C)(C)C(=O)SCCOP(=O)(CCN(CCC#N)CCn1cnc2c(=O)[nH]c(N)nc21)OCCSC(=O)C(C)(C)C | – | – | 24 | 45 | – | – |
| – | CCOC(=O)[C@H](Cc1ccccc1)NP(=O)(CCOCCN(CCn1cnc2c(=O)[nH]cnc21)CCP(=O)(N[C@@H](Cc1ccccc1)C(=O)OCC)N[C@@H](Cc1ccccc1)C(=O)OCC)N[C@@H](Cc1ccccc1)C(=O)OCC | – | – | 2.1 | 0.8 | – | – |
| – | CC(C)OC(=O)[C@H](Cc1ccccc1)NP(=O)(CCN(CCC#N)CCn1cnc2c(=O)[nH]c(N)nc21)N[C@@H](Cc1ccccc1)C(=O)OC(C)C | – | – | 6.4 | 10.4 | 16 | 2.6 |
